From ChEMBL document CHEMBL3817843, “Understanding Oxadiazolothiazinone Biological Properties: Negative Inotropic Activity versus Cytochrome P450-Mediated Metabolism” (J Med Chem, 2016)

Tests used:
Left cardiac atrium [1] = experiment: Negative inotropic activity in potassium depolarized guinea pig left atrium assessed as reduction in developed tension at 50 uM after 30 mins; type: functional, Cavia porcellus; design: scale not given: the % may be the effect or the level left
Right cardiac atrium [2] = experiment: Negative chronotropic activity in potassium depolarized guinea pig right atrium assessed as reduction in atrial rate at 50 uM after 30 mins; type: functional, Cavia porcellus; design: scale not given: the % may be the effect or the level left
Aorta [3] = experiment: Vasorelaxant activity in potassium depolarized guinea pig aorta assessed as inhibition of calcium-induced contraction at 50 uM after 30 mins; type: functional, Cavia porcellus; design: scale not given: the % may be the effect or the level left
How it was run: (§1)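 Guinea pig aortic strips depolarized with K+ (80 mM). Calcium-induced contraction measured; inhibition expressed as percent change from control, n = 3−5.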

Left cardiac atrium [4] = experiment: Negative inotropic activity in potassium depolarized guinea pig left atrium assessed as reduction in developed tension after 30 mins; type: functional; settings: Cavia porcellus, 0.5 h
How it was run: (§2)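 Guinea pig left atria electrically driven at 1 Hz. EC50 taken from log concentration−response curves by Litchfield and Wilcoxon probit analysis, n = 6−7. Not calculated when the maximum effect was below 50%.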

Aorta [5] = experiment: Vasorelaxant activity in potassium depolarized guinea pig aorta assessed as inhibition of calcium-induced contraction at 10^-4 M after 30 mins; type: functional, Cavia porcellus; design: scale not given: the % may be the effect or the level left; how it was run: as §1
[6] = Relaxant activity in potassium depolarized guinea pig ileum longitudinal smooth muscle assessed as inhibition of calcium-induced contraction at 50 uM after 30 mins; type: functional, Cavia porcellus; design: scale not given: the % may be the effect or the level left
[7] = Relaxant activity in potassium depolarized guinea pig ileum longitudinal smooth muscle assessed as inhibition of calcium-induced contraction after 30 mins; type: functional, tissue-based; settings: Cavia porcellus, 0.5 h
Left cardiac atrium [8] = experiment: Negative inotropic activity in potassium depolarized guinea pig left atrium assessed as reduction in developed tension at 5 uM after 30 mins; type: functional, Cavia porcellus; design: scale not given: the % may be the effect or the level left
Right cardiac atrium [9] = experiment: Negative chronotropic activity in potassium depolarized guinea pig right atrium assessed as reduction in atrial rate at 10^-5 M after 30 mins; type: functional, Cavia porcellus; design: scale not given: the % may be the effect or the level left
Left cardiac atrium [10] = experiment: Negative inotropic activity in potassium depolarized guinea pig left atrium assessed as reduction in developed tension; type: functional; settings: Cavia porcellus; how it was run: as §2
Left cardiac atrium [11] = experiment: Negative inotropic activity in potassium depolarized guinea pig left atrium assessed as reduction in developed tension at 10^-5 M; type: functional, Cavia porcellus; design: scale not given: the % may be the effect or the level left
Aorta [12] = experiment: Vasorelaxant activity in potassium depolarized guinea pig aorta assessed as inhibition of calcium-induced contraction at 10^-6 M; type: functional, Cavia porcellus; design: scale not given: the % may be the effect or the level left
How it was run: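 Guinea pig aortic strips depolarized with 80 mM K+, then contracted by calcium addition. The read-out is percent inhibition of the calcium-induced contraction, expressed as percent change from control, with n = 3–5.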

Left cardiac atrium [13] = experiment: Negative inotropic activity in potassium depolarized guinea pig left atrium assessed as reduction in developed tension at 10^-4 M after 30 mins; type: functional, Cavia porcellus; design: scale not given: the % may be the effect or the level left
Right cardiac atrium [14] = experiment: Negative chronotropic activity in potassium depolarized guinea pig right atrium assessed as reduction in atrial rate at 10^-4 M after 30 mins; type: functional, Cavia porcellus; design: scale not given: the % may be the effect or the level left
Aorta [15] = experiment: Vasorelaxant activity in potassium depolarized guinea pig aorta assessed as inhibition of calcium-induced contraction at 10^-4 M; type: functional, Cavia porcellus; design: scale not given: the % may be the effect or the level left; how it was run: as §1
Left cardiac atrium [16] = experiment: Negative inotropic activity in potassium depolarized guinea pig left atrium assessed as reduction in developed tension at 10^-5 M after 30 mins; type: functional, Cavia porcellus; design: scale not given: the % may be the effect or the level left
Right cardiac atrium [17] = experiment: Negative chronotropic activity in potassium depolarized guinea pig right atrium assessed as reduction in atrial rate at 10^-6 M after 30 mins; type: functional, Cavia porcellus; design: scale not given: the % may be the effect or the level left
Right cardiac atrium [18] = experiment: Negative chronotropic activity in potassium depolarized guinea pig right atrium assessed as reduction in atrial rate after 30 mins; type: functional; settings: Cavia porcellus, 0.5 h
[19] = Relaxant activity in potassium depolarized guinea pig ileum longitudinal smooth muscle assessed as inhibition of calcium-induced contraction at 5 uM after 30 mins; type: functional, Cavia porcellus; design: scale not given: the % may be the effect or the level left
[20] = Relaxant activity in potassium depolarized guinea pig ileum longitudinal smooth muscle assessed as inhibition of calcium-induced contraction at 10^-4 M after 30 mins; type: functional, Cavia porcellus; design: scale not given: the % may be the effect or the level left
Left cardiac atrium [21] = experiment: Negative inotropic activity in potassium depolarized guinea pig left atrium assessed as reduction in developed tension at 10^-6 M after 30 mins; type: functional, Cavia porcellus; design: scale not given: the % may be the effect or the level left
Aorta [22] = experiment: Vasorelaxant activity in potassium depolarized guinea pig aorta assessed as relaxation of calcium-induced contraction; type: functional, tissue-based; settings: Cavia porcellus; how it was run: as §1

SMILES | Activity (Left cardiac atrium [1]) [%] | Activity (Right cardiac atrium [2]) [%] | EC50 (Left cardiac atrium [4]) [nM] | Activity (Aorta [5]) [%] | IC50 [7] [nM] | also measured
O=c1onc2n1C=CSC2(O)c1ccccc1 (stereo unspecified) | 74 | 14 |  |  |  | Activity (Aorta [3]): 11%
COc1cccc(C2(OC(C)C)SC=C(C)n3c2noc3=O)c1 (stereo unspecified) | 84 | 2 | 64 | 36 | 3530 | Activity [6]: 98%
CCOC1(c2ccccc2OC)SC=C(C)n2c1noc2=O (stereo unspecified) |  |  | 140 | 28 |  | Activity (Left cardiac atrium [8]): 85%; Activity (Right cardiac atrium [9]): 29%
COC(=O)C1=C(C)NC(C)=C(C(=O)OC)C1c1ccccc1[N+](=O)[O-] [NIFEDIPINE] |  |  |  |  |  | EC50 (Left cardiac atrium [10]): 260 nM; Activity (Left cardiac atrium [11]): 97%; Activity (Aorta [12]): 82%
COc1ccc(C2(OCC3CCCCC3)SC=C(C)n3c2noc3=O)cc1 (stereo unspecified) |  |  | 660 | 21 |  | Activity (Left cardiac atrium [13]): 80%; Activity (Right cardiac atrium [14]): 3%
O=c1onc2n1-c1ccccc1SC2(O)c1ccccc1 (stereo unspecified) | 97 | 10 | 1290 | 21 |  | 
COc1cccc(C2(OCC3CCCCC3)SC=C(C)n3c2noc3=O)c1 (stereo unspecified) | 83 | 4 | 650 | 20 |  | 
COc1ccc([C@@H]2Sc3ccccc3N(CCN(C)C)C(=O)[C@@H]2OC(C)=O)cc1 [DILTIAZEM] |  |  |  | 88 | 110 | Activity (Left cardiac atrium [11]): 78%; Activity (Aorta [15]): 88%; Activity (Left cardiac atrium [16]): 78%; Activity (Right cardiac atrium [17]): 94%; EC30 (Right cardiac atrium [18]): 70 nM; Activity [19]: 98%
O=c1onc2n1-c1ccccc1SC2(OCC(F)(F)F)c1ccccc1 (stereo unspecified) | 75 |  | 390 | 6 | 14500 | Activity (Right cardiac atrium [14]): 13%; Activity [20]: 75%
CC1=CSC(OC(C)C)(c2ccccc2)c2noc(=O)n21 (stereo unspecified) |  |  | 1190 | 39 | 4820 | Activity (Left cardiac atrium [13]): 82%; Activity (Right cardiac atrium [17]): 25%; Activity [6]: 97%
COc1ccc(C2(O)Sc3ccccc3-n3c2noc3=O)cc1 (stereo unspecified) |  | 26 | 100 |  |  | Activity (Left cardiac atrium [21]): 95%; Activity (Aorta [3]): 19%
COc1cccc(C2(OCC(F)(F)F)SC=C(C)n3c2noc3=O)c1 (stereo unspecified) |  |  | 320 | 40 | 12400 | Activity (Left cardiac atrium [16]): 72%; Activity (Right cardiac atrium [14]): 9%; Activity [20]: 95%
COc1ccc(CCN(C)CCCC(C#N)(c2ccc(OC)c(OC)c2)C(C)C)cc1OC (stereo unspecified) |  |  |  |  |  | EC50 (Left cardiac atrium [10]): 610 nM; IC50 (Aorta [22]): 380 nM; Activity (Left cardiac atrium [11]): 84%; Activity (Aorta [12]): 95%
COc1ccc(C2(O)SC=C(C)n3c2noc3=O)cc1 (stereo unspecified) | 76 | 12 | 520 |  |  | Activity (Aorta [3]): 18%
